Data reported in ChEMBL document CHEMBL4043110 (Bioorg Med Chem, 2017).
pIC50: −log10 of the molar value. Active and inactive are the calls of the source. The rule behind the calls is not given here.

Key:
[1] = tested on: BEAS-2B; assay: Antiproliferative activity against human BEAS2B cells after 72 hrs by MTS assay; type: cell-based
[2] = tested on: PC-9; assay: Antiproliferative activity against human PC9 cells harboring EGFR exon 19 deletion mutant after 72 hrs by MTS assay; type: functional, cell-based; conditions: PC-9, 72 h
How it was run: (§1)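 NCI-H460, PC9 or NCI-H1975 cells were grown in RPMI 1640 with 10% FBS at 37 °C and 5% CO2, and used at passages 3–5 from thawing. Exponentially growing cells were seeded at 7000 cells/well. After 24 h the medium was replaced with medium containing a 3-fold serial dilution of compound in DMSO, and cells were incubated 72 h at 37 °C. MTS was added for 2 h and A490 read. Samples were run in triplicate and repeated at least three times.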

[3] = tested on: NCI-H460; assay: Antiproliferative activity against human NCI-H460 cells after 72 hrs by MTS assay; type: functional, cell-based; conditions: NCI-H460, 72 h; how it was run: as §1
[4] = Solubility of the compound in PBS at pH 7.4; type: physicochemical
[5] = tested on: NCI-H1975; assay: Antiproliferative activity against human NCI-H1975 cells harboring EGFR L858R/T790M double mutant after 72 hrs by MTS assay; type: functional, cell-based; conditions: NCI-H1975, 72 h; how it was run: as §1
[6] = biological target: T1, Epidermal growth factor receptor (Homo sapiens, UniProt P00533); assay: Inhibition of wild-type EGFR (unknown origin) using Tyr 4 peptide as substrate in presence of ATP by Z-LYTE kinase assay
T1 sequence (P00533 whole entry): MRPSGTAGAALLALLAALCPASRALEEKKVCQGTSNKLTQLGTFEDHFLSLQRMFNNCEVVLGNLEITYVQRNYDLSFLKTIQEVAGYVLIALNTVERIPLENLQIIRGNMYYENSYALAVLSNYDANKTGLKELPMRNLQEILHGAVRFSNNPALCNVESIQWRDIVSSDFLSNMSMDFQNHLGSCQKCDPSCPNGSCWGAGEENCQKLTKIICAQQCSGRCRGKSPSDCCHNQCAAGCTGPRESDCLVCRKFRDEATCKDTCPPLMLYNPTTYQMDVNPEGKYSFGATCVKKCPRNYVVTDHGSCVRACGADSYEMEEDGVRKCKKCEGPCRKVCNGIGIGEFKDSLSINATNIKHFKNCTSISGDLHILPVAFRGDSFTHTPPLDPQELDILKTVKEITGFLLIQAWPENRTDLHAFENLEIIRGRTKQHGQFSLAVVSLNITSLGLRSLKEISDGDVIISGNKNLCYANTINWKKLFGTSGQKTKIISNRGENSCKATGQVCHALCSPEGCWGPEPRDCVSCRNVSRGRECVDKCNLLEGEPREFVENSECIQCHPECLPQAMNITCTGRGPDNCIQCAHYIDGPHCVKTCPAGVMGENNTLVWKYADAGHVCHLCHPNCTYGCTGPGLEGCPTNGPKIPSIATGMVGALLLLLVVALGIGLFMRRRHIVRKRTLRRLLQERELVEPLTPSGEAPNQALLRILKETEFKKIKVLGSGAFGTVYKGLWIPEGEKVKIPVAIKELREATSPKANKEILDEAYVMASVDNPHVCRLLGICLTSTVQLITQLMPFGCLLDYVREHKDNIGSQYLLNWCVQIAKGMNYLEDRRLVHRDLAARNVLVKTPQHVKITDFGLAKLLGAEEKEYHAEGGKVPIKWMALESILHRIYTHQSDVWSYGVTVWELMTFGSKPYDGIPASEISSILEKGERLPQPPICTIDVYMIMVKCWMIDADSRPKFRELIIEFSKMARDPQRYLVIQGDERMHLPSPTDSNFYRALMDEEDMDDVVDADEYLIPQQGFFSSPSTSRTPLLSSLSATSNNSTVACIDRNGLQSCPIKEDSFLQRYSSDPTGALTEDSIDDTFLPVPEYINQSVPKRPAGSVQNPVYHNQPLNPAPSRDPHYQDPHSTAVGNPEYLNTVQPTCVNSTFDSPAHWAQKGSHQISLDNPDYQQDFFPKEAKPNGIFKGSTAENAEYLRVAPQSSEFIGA

[7] = tested on: Epidermal growth factor receptor (Homo sapiens), P00533 [UNDEFINED MUTATION]; assay: Inhibition of EGFR exon 19 deletion mutant in human PC9 cells assessed as inhibition of ERK phosphorylation at P-p44/42 residue up to 1000 nmol/L after 6 hrs by Western blot analysis; type: cell-based
Sequence of Epidermal growth factor receptor (Homo sapiens), P00533 [UNDEFINED MUTATION] (P00533 whole entry, looked up, stated change not applied): as the sequence (P00533 whole entry) above
How it was run: (§2)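 The buffer was supplemented with protease inhibitor cocktail, 40 mmol/L sodium fluoride and 1 mmol/L sodium orthovanadate. Protein was quantified by BCA before immunoblotting.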

[8] = tested on: Epidermal growth factor receptor (Homo sapiens), P00533 [UNDEFINED MUTATION]; assay: Inhibition of EGFR exon 19 deletion mutant phosphorylation at Y1086 residue in human PC9 cells up to 1000 nmol/L after 6 hrs by Western blot analysis; type: cell-based; how it was run: as §2
[9] = tested on: Mus musculus; assay: Toxicity in nude mouse assessed as effect on body weight at 5 mg/kg/day, ig administered once daily for 30 days; type: organism-based; conditions: in vivo, po, 720 h
[10] = biological target: T1, Epidermal growth factor receptor; assay: Inhibition of wild-type EGFR in human LoVo cells assessed as inhibition of AKT phosphorylation at S473 residue up to 1000 nmol/L after 6 hrs by Western blot analysis; type: cell-based; how it was run: as §2
[11] = tested on: Epidermal growth factor receptor (Homo sapiens), P00533 [L858R,T790M]; assay: Inhibition of EGFR L858R/T790M mutant in human H1975 cells assessed as inhibition of AKT phosphorylation at S473 residue up to 1000 nmol/L after 6 hrs by Western blot analysis; type: cell-based; how it was run: as §2
Sequence of Epidermal growth factor receptor (Homo sapiens), P00533 [L858R,T790M] (P00533 whole entry T790M/L858R, looked up): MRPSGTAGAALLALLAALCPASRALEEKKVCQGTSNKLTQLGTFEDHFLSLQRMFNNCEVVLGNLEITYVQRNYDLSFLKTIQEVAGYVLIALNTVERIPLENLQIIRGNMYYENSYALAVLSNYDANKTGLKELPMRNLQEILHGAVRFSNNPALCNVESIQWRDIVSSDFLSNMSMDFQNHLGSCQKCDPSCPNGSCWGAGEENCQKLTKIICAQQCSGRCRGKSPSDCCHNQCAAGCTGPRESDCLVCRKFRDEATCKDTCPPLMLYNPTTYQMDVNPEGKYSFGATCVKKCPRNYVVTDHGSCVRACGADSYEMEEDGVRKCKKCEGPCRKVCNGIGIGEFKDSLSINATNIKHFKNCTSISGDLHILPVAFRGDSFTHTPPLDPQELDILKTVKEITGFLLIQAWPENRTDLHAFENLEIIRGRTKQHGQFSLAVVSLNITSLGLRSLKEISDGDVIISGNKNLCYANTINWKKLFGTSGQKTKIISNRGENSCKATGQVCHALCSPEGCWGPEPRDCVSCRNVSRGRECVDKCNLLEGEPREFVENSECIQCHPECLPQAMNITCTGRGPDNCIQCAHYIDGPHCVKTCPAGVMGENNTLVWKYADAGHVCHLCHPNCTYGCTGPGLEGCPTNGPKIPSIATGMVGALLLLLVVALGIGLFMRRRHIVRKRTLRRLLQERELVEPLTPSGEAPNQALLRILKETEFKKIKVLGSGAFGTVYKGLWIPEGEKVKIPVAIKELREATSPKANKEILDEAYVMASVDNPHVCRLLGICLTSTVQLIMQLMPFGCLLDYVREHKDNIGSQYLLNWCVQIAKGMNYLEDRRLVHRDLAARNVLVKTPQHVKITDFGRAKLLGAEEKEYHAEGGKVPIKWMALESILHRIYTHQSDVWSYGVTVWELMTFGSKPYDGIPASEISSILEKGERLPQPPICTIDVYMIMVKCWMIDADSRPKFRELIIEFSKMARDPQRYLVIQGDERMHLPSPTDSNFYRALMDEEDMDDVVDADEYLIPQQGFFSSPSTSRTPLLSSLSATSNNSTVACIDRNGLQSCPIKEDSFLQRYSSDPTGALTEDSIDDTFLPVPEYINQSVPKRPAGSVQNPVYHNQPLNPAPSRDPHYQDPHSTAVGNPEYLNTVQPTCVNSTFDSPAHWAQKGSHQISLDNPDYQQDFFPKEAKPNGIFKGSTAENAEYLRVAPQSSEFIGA

[12] = tested on: Epidermal growth factor receptor (Homo sapiens), P00533 [L858R,T790M]; assay: Inhibition of EGFR L858R/T790M mutant phosphorylation at Y1086 residue in human H1975 cells up to 1000 nmol/L after 6 hrs by Western blot analysis; type: cell-based; how it was run: as §2
[13] = biological target: Epidermal growth factor receptor (Homo sapiens, UniProt P00533, L858R/T790M); assay: Inhibition of EGFR L858R/T790M mutant (unknown origin) using Tyr 4 peptide as substrate in presence of ATP by Z-LYTE kinase assay
Sequence of Epidermal growth factor receptor (Homo sapiens, UniProt P00533, L858R/T790M) (P00533 25-1210 T790M/L858R limits assumed): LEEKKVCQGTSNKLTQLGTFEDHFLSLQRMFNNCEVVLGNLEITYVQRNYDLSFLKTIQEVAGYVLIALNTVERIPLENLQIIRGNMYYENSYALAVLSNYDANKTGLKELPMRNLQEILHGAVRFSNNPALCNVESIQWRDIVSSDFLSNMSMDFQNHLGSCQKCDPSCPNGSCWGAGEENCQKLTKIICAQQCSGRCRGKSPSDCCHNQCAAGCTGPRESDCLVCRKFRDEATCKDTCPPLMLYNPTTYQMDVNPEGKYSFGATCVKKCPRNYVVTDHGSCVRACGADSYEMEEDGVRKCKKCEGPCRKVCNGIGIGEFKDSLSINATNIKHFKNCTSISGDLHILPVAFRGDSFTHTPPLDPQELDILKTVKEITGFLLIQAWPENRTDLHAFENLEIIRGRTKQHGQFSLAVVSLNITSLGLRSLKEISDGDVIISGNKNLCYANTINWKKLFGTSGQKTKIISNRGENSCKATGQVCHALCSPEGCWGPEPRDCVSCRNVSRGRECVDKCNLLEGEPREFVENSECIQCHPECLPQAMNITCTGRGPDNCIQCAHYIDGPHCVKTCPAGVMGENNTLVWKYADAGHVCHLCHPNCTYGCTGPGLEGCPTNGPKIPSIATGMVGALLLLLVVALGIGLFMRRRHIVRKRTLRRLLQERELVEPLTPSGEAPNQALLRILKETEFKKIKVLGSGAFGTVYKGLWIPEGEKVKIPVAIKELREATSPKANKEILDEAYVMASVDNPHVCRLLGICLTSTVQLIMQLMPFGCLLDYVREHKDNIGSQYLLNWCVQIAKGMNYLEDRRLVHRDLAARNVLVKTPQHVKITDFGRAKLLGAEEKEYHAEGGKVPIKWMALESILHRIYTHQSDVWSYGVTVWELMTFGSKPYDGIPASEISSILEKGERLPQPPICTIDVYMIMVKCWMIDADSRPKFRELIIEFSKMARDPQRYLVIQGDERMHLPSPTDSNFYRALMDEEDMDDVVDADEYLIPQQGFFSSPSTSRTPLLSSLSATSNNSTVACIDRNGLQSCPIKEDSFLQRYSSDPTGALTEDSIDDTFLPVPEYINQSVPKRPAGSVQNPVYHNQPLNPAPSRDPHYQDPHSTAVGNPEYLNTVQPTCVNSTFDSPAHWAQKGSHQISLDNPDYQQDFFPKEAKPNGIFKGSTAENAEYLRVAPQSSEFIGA

[14] = tested on: Epidermal growth factor receptor (Homo sapiens), P00533 [L858R,T790M]; assay: Inhibition of EGFR L858R/T790M mutant in human H1975 cells assessed as inhibition of ERK phosphorylation at P-p44/42 residue up to 1000 nmol/L after 6 hrs by Western blot analysis; type: cell-based; how it was run: as §2
[15] = tested on: NCI-H1975; assay: Antitumor activity against human NCI-H1975 cells harboring L858R/T790M mutant xenografted in nude mouse at 5 mg/kg/day, ig administered once daily for 30 days measured every 2 days of dosing; type: functional, organism-based
How it was run: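 Female nude mice (6–8 weeks) were injected subcutaneously in the right flank with NCI-H1975 cells (1 × 10^6/mouse). Once tumors reached about 150–200 mm3, mice were randomized (n = 10 per group). They were dosed intragastrically at 5 mg/kg/day for 30 consecutive days, or given vehicle DMSO/Cremophor-EL/PBS (1:1:8). Tumor length and width were measured by caliper every two days, and volume = width × width × length/2.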

[16] = tested on: Epidermal growth factor receptor (Homo sapiens), P00533 [UNDEFINED MUTATION]; assay: Inhibition of EGFR exon 19 deletion mutant in human PC9 cells assessed as inhibition of AKT phosphorylation at S473 residue up to 1000 nmol/L after 6 hrs by Western blot analysis; type: cell-based; how it was run: as §2
[17] = organism: Homo sapiens; assay: Selectivity index, ratio of IC50 for wild type EGFR (unknown origin) to IC50 for EGFR L858R/T790M double mutant (unknown origin)
[18] = biological target: T1, Epidermal growth factor receptor; assay: Inhibition of wild-type EGFR in human LoVo cells assessed as inhibition of ERK phosphorylation at P-p44/42 residue up to 1000 nmol/L after 6 hrs by Western blot analysis; type: cell-based; how it was run: as §2
[19] = biological target: T1, Epidermal growth factor receptor; assay: Inhibition of wild-type EGFR phosphorylation at Y1086 residue in human LoVo cells up to 1000 nmol/L after 6 hrs by Western blot analysis; type: cell-based; how it was run: as §2

Row | SMILES | pIC50 [1] | pIC50 [2] | pIC50 [3] | solubility [4] | pIC50 [5] | pIC50 [6] | inhibition [7] | inhibition [8] | Activity [9] | inhibition (INH) [10] | inhibition [11] | inhibition [12] | pIC50 [13] | inhibition [14] | Activity [15] | inhibition [16] | Ratio IC50 [17] | inhibition (INH) [18] | inhibition (INH) [19]
1 | C=CC(=O)Nc1cc(Nc2nccc(-c3cn(C)c4ccccc34)n2)c(OC)cc1N(C)CCN(C)C [OSIMERTINIB] | 4.83 | […] | 6.38 | < 100 µg/mL | […] | – | – | – | – | – | – | – | – | – | – | – | – | – | –
2 | C=CC(=O)Nc1cc(Nc2nccc(-c3cn(C)c4ccccc34)n2)c(OC)cc1N(C)CC[N+](C)(C)[O-] | 4.82 | 7.79 | 6.21 | > 10000 µg/mL | 7.76 | 6.50 | Active | Active | Non-Toxic | Not Active | Active | Active | 8.19 | Active | Active | Active | 49.9 | Not Active | Not Active
3 | C=CC(=O)Nc1cc(Nc2nccc(-c3cn(C)c4c(F)cccc34)n2)c(OC)cc1N(C)CC[N+](C)(C)[O-] | 4.55 | 7.33 | 5.94 | > 10000 µg/mL | 7.05 | 6.23 | Active | Active | – | Not Active | Active | Active | 7.75 | Active | – | Active | 33.4 | Not Active | Not Active
4 | C=CC(=O)Nc1cc(Nc2nccc(-c3cn(C)c4ccc(F)cc34)n2)c(OC)cc1N(C)CC[N+](C)(C)[O-] | 4.80 | 7.58 | 6.05 | < 100 µg/mL | 7.34 | 6.45 | Active | Active | – | Not Active | Active | Active | 7.99 | Active | – | Active | 35 | Not Active | Not Active
5 | C=CC(=O)Nc1cc(Nc2nccc(-c3cn(C)c4ccc(F)cc34)n2)c(OC)cc1N(C)CCN(C)C | 5.10 | 8.09 | 6.37 | < 100 µg/mL | 7.82 | 6.78 | Active | Active | – | Not Active | Active | Active | 8.31 | Active | – | Active | 34.3 | Not Active | Not Active
6 | C=CC(=O)Nc1cc(Nc2nccc(-c3cn(C)c4c(F)cccc34)n2)c(OC)cc1N(C)CCN(C)C | 4.81 | 7.69 | 6.06 | < 100 µg/mL | 7.48 | 6.76 | Active | Active | – | Not Active | Active | Active | 8.22 | Active | – | Active | 29.2 | Not Active | Not Active
